High-throughput results: PubChem, several laboratories
A selection: hits, their analogues and other compounds. The true share with any hit is near 2.9%.
ADAM10 inh = inhibitors of human ADAM10. O14672. recombinant ADAM10, EDANS/DABCYL FRET peptide cleavage, 3 h. inhibition, % at 7 µM. 370,000 tested, 0.62% active. AID 720582;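 active means inhibition above a per-campaign cutoff equal to the mean of compounds falling between control-based bounds plus 3 SD, cut at about 20% in these data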;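 further: 0% = DMSO wells while the 100% control is not disclosed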
ADAM17 inh = ADAM17 inhibition, QFRET primary screen. P78536. inhibition, % at 6.95 µM. 370,000 tested, 0.83% active. recombinant ADAM17, EDANS/DABCYL FRET peptide cleavage;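 active means inhibition above the mean of compounds lying between control limits plus 3 SD, set per campaign, cut at about 8.5% in these data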;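 further: 0% = DMSO-only wells as the low control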
Target sequence (P78536 215-824 limits assumed): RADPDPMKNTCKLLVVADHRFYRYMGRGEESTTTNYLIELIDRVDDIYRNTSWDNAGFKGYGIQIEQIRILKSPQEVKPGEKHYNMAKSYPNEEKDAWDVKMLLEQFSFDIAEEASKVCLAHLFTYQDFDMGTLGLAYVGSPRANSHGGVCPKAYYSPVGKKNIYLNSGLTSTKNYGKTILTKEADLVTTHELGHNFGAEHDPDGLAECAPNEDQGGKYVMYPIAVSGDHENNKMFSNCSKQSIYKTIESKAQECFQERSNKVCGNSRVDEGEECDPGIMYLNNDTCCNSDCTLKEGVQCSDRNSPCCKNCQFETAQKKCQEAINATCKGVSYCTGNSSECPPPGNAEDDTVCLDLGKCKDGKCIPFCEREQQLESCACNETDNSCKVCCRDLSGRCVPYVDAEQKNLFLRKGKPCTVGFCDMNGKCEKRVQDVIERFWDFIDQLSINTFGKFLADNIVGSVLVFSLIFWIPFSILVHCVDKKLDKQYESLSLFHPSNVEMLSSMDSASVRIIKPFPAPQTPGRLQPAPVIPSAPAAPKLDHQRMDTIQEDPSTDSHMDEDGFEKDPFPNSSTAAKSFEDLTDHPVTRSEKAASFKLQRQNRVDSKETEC
CendR NRP1 mod = modulators of CendR peptide binding to human neuropilin-1; FAM-RPARPAR peptide binding to NRP-1, fluorescence polarization; inhibition, % at 25 µM; 360,000 tested, 0.85% active; AID 602438;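 active means inhibition or corrected inhibition above about 18%, plus a signal ratio from 0.5 to 1.5, limit read from the data, passing the limit was not always enough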
CaV13 ICDI inh = Primary screen for inhibitors of IQ motif and Ca2+-dependent inactivation inhibitor domain binding in CACNA1D, Förster resonance energy transfer in living cells, … | HEK cells, CFP/YFP FRET ICDI-IQ, plate reader, 10 min; percent FRET-ratio fall versus neutral wells | inhibition, % at 12.3 µM | 340,000 tested, 0.098% active | AID 743397;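 active means mean replicate inhibition of at least 30% and at least 1% of replicates passing that level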;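 further: 0% = median of the neutral control wells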
FAS-TE inh = inhibitors of human fatty acid synthase thioesterase domain; AID 602261; recombinant FAS-TE, OMFH fluorogenic substrate, fluorescence endpoint; 360,000 tested, 0.67% active; P49327; inhibition, % at 15 µM;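 active means compounds whose normalised, plate-corrected inhibition of enzyme fluorescence in the single-dose primary screen is 50% or more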;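 further: 0% = DMSO with enzyme and 100% = substrate without enzyme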
Arr AP2 block = blocks beta-arrestin peptide binding to AP2 adaptin; FITC-arrestin peptide / GST-AP2 beads, flow cytometry; AP2 beta2 appendage carries R879A mutation; inhibition, % at 10 µM; 340,000 tested, 0.31% active;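 active means inhibition above a set limit, near 3 SD of compounds lacking own fluorescence, cut at about 54% in these data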;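 further: plate controls were DMSO wells for no effect and 5 µM unlabelled arrestin peptide for full effect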
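System: GST-AP2 R879A glutathione beads. Medium: PBS with 0.05% Tween 20 and 0.1% BSA. Also added: FITC-arrestin peptide, 50 nM. Incubation: 12 min plus 1 h, RT. Measured by: high-throughput flow cytometry of beads, ex 488, em 535 nm. Evaluation: percent drop in bead-associated FITC signal.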
FAS-TE conf = FAS thioesterase (human) inhibition, confirmation; shares compounds with FAS-TE inh; recombinant FAS-TE, OMFH fluorogenic substrate, fluorescence; inhibition, % at 15 µM; 2,300 tested, 45% active; AID 624325;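 active means compounds inhibiting the enzyme by at least 50% at 15 µM in any one of the replicates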;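 further: 0% = enzyme with DMSO only and 100% = wells lacking enzyme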
* hit, by the source's call; i = inactive; / = not tested or not shown.

SMILES | ADAM10 inh | ADAM17 inh | CendR NRP1 mod | CaV13 ICDI inh | FAS-TE inh | Arr AP2 block | FAS-TE conf
CC12CCC(=O)N1C(C(=O)Nc1ccc(Cl)c(Cl)c1)CS2 (centres undefined) | 1 | -1 | -12 | -5 | 5 | -4 | /
COc1ccc([N+](=O)[O-])cc1NC(=O)c1cn(-c2ccc(Cl)cc2)c(=O)c2ccccc12 | 1 | 6 | 0 | -5 | 91* | -3 | 2
CC(C)(C)OC(=O)NCCc1onc(-c2cccc([N+](=O)[O-])c2)c1C(=O)O | 6 | 0 | -6 | -7 | 81* | / | 87*
Cc1cc2occ(CC(=O)NCc3cccs3)c2cc1C(C)C | 15 | -2 | 0 | -6 | 5 | 11 | /
CN(C)c1ccc(P(=O)(Nc2cccc(C(F)(F)F)c2)N2CCOCC2)c(NC(=O)c2cccs2)c1 (centres undefined) | 6 | -3 | -5 | 5 | 53* | 5 | 23
O=C(OCc1cccc(Cl)c1)c1cc([N+](=O)[O-])ccc1N1CCOCC1 | 3 | -3 | -6 | -4 | 59* | -3 | 41
CC1CCCN(S(=O)(=O)c2ccc(NC(=O)Cc3ccc(S(=O)(=O)N4CCOCC4)s3)cc2)C1 (centres undefined) | 13 | 3 | -9 | -2 | 61* | 9 | 28*
COCc1c(Br)c(C)nc(OCC(=O)N/N=C/c2cc(C)n(-c3ccc([N+](=O)[O-])cc3)c2C)c1C#N | 0 | -3 | 3 | -1 | 62* | 4 | -3
COC(=O)[C@]12C[C@H](CC(=O)N3CCN(C(=O)c4ccco4)CC3)C(=O)N(Cc3ccc4c(c3)OCO4)C1=C[C@H](C(C)C)O[C@@H]2C1CC1 | -8 | -7 | / | / | / | / | /
CCOc1ccc(-n2cc(C(=O)Nc3cccc(Cl)c3)c3cc(OC)c(OC)cc3c2=O)cc1 | 5 | 2 | -7 | -5 | 59* | 11 | 19
NS(=O)(=O)c1ccc(CCNC(=O)COC(=O)c2cc([N+](=O)[O-])ccc2N2CCOCC2)cc1 | -1 | -2 | -12 | -15 | 14 | -6 | /
CCN(C(=O)COC(=O)C1CC1C)c1c(N)n(Cc2ccccc2)c(=O)[nH]c1=O (centres undefined) | -5 | -3 | 4 | -4 | -7 | -10 | /
CC[C@@]12C(=O)N(c3ccc(OC)cc3)C(=O)N1[C@H](c1ccc(Cl)cc1)[C@@H]1C(=O)N(C3CCCCC3)C(=O)[C@@H]12 | 6 | -1 | -2 | -12 | 67* | 4 | 42
O=C(CSC(=S)N1CCCC1)N(Cc1nnc(-c2ccccc2Cl)o1)C1CC1 | -8 | -2 | -2 | -6 | 0 | -4 | /
COc1ccc(NC2=Nc3ccccc3N3C2=Nc2c(c(C)nn2-c2ccc(C)cc2)C3c2cccnc2)cc1 (centres undefined) | 7 | 0 | -18 | -8 | 70* | 15 | 9
COC(=O)[C@]12C[C@H](CC(=O)NCC34CC5CC(CC(C5)C3)C4)C(=O)N(CCc3ccc(OC)c(OC)c3)C1=C[C@H](C(C)(C)C)O[C@@H]2C | 16 | 6 | / | / | / | / | /
C[C@H](CO)N1C[C@H](C)[C@@H](CN(C)C(=O)Nc2ccc(C(F)(F)F)cc2)Oc2c(NC(=O)NC3CCCCC3)cccc2C1=O | 9 | 5 | 8 | -12 | 47 | 4 | /
CC1Cc2cc(-c3csc(NC(=O)Cc4cccs4)n3)ccc2N1S(C)(=O)=O (centres undefined) | 17 | 2 | -2 | -4 | 51* | 1 | 53*
COc1ccc(OC)c(NC(=O)COC(=O)CCC2CCCC2)c1 | -2 | 1 | -4 | -5 | 16 | -1 | /
O=[N+]([O-])c1cccc(/C=N/Nc2nc(N3CCOCC3)nc(N3CCOCC3)n2)c1 | 0 | -2 | 8 | 3 | 12 | -4 | /
COc1ccc(C(=O)c2[nH]c(N)c(C(=O)NCCc3c[nH]c4ccccc34)c2-c2ccccc2Br)cc1 | -10 | -1 | -6 | -11 | 2 | / | /
c1nc(NCc2ccc3c(c2)OCO3)c2cc(-c3ccc4c(c3)OCCO4)ccc2n1 | -88 | -27 | 5 | -6 | 23 | -7 | /
CC[n+]1c(/C=C/Nc2ccccc2)oc2ccccc21 | -16 | -6 | -77 | -5 | -13 | -13 | /
COc1ccccc1NS(=O)(=O)c1cc(NC(=O)/C=C/c2cccs2)ccc1N1CCOCC1 | -5 | 3 | -7 | -14 | 82* | 40 | 22
O=C(NCC(F)(F)F)c1csc([C@@H]2O[C@H](CO)[C@H](O)[C@H](O)[C@H]2O)n1 | -17 | -6 | 2 | -10 | -9 | / | /
SMILES | ADAM10 inh | ADAM17 inh | CendR NRP1 mod | CaV13 ICDI inh | FAS-TE inh | Arr AP2 block | FAS-TE conf
CCn1c(C)cs/c1=N\S(=O)(=O)c1ccccc1 | -2 | 2 | -1 | -10 | -5 | -8 | /
CC(C)(C)NC(=O)C(c1ccncc1)N(C(=O)Cn1nnc(-c2ccc(F)cc2)n1)c1ccccc1F (centres undefined) | -3 | 0 | 0 | -5 | -6 | 41 | /
CC1CCc2nc(NC(=O)CN3CCN(c4ccc(F)cc4)CC3)sc2C1 (centres undefined) | 13 | 6 | 3 | -5 | 85* | 2 | 79*
O=C(CC1C[C@H](C(=O)N2CCOCC2)[C@@]2(CCC3CCCC3)c3[nH]c4ccccc4c3CCN2C1=O)NCCCn1ccnc1 (some centres undefined) | -1 | -2 | 5 | -6 | 69* | -7 | 64*
O=C1CN(C(=O)C2CCC(=O)N(CCc3ccc(Cl)cc3)C2)CCN1 (centres undefined) | 0 | -1 | 2 | -7 | -7 | -6 | /
Cc1cc(C)nc(NS(=O)(=O)c2ccc(NC(=O)Cc3ccccc3F)cc2)n1 | -1 | 0 | -1 | -3 | -7 | 1 | /
CCn1c(=S)sc2c(=O)n(-c3ccccc3)c(SC)nc21 | 0 | 0 | 5 | -4 | 35 | -8 | /
O=c1c2ccccc2sn1-c1ccc(S(=O)(=O)N2CCCCC2)cc1 | 3 | 0 | 6 | -8 | -13 | 8 | /
COc1ccc(-n2c(SCc3ccc([N+](=O)[O-])cc3)nnc2-c2ccccc2)cc1 | 2 | 4 | 0 | -5 | 56* | -4 | 51*
CCN(CC)C(=O)C1=C(C)N(Cc2ccc(F)cc2)C(=O)C(CC(=O)NC(c2ccccc2)c2ccccc2)C1 (centres undefined) | 6 | 0 | -12 | -7 | 54* | / | 31*
O=C(c1cc(COc2cccc(C(F)(F)F)c2)on1)N1C[C@@H]2CCC[C@H]1C2 | 4 | 0 | 4 | -10 | 56* | -7 | 24*
CC[C@@H]1C(c2ccc(F)cc2)=NN(c2ccc(Br)cc2)[C@H]1C(=O)N1CCOC1=O | -220 | -58 | -7 | -7 | 34 | 3 | /
CSc1nc(N2CCOCC2)nc2ccc(C)cc12 | i | -279 | -2 | -7 | 2 | -2 | /
